# From ChEMBL document CHEMBL1126267, “A novel synthesis and potent antiinflammatory activity of 4-hydroxy-2(1H)-oxo-1-phenyl-1,8-naphthyridine-3-carboxamides” (1992)
# Key:
# Format in all cases: functional
# Settings in all cases: route oral
# Rattus norvegicus [1] = assay: Antiinflammatory activity on Zymosan-induced rat's paw edema(ZPE) after peroral administration of 100 mg/kg dose with control swelling of 71.7%
# Summary of the method: (§1)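 Male Wistar rats weighing about 150 g were dosed orally with compound suspended in 5% arabic gum. 1 h later, 1% zymosan in 0.1 mL saline was injected subplantarly into the hind paw. Paw volume was measured by plethysmograph before dosing and 4 h after zymosan, with edema as the volume difference. Inhibition % was derived from mean swelling versus the control group.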
# Rattus norvegicus [2] = assay: Antiinflammatory activity on Carrageenan rat's paw edema(CPE) after peroral administration of 100 mg/kg dose with control swelling of 64.2%
# Rattus norvegicus [3] = assay: Inhibition of Zymosan-induced rat's paw edema(ZPE) after peroral administration of 100 mg/kg dose.
# Summary of the method: (§2)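 Male Wistar rats (about 150 g) were dosed orally with compound suspended in 5% arabic gum, 1 h before a subplantar hind-paw injection of 0.1 mL saline. The irritant was 1% zymosan for 33 or 1% λ-carrageenin for 34. Paw volume was measured by plethysmograph before dosing and at 4 h (zymosan) or 3 h (carrageenin). Swelling is relative to initial volume, as mean ± SEM. % inhibition is versus the control group's mean swelling.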
# Rattus norvegicus [4] = assay: Compound was tested for the inhibition of rat reversed passive Arthus pleurisy after peroral administration of 100 mg/kg dose at 0.71 mL of exudate volume with 0.84 mL of control (injected intrapleurally)
# Summary of the method: (§3)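 Male Wistar rats (about 250 g) were given compound orally before the antiserum. Under ether anesthesia, 0.2 mL rabbit anti-egg albumin antiserum was injected intrapleurally. After 30 min, egg albumin (15 mg/100 g body weight in 0.1 mL saline) was given iv. Rats were killed 4.5 h later and the thoracic cavity was rinsed with 5 mL saline. Exudate volume and infiltrated cell number were measured, with inhibition % versus controls as mean ± SEM.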
# Rattus norvegicus [5] = assay: Inhibition of carrageenan-induced rat's paw edema (CPE) after peroral administration of 100 mg/kg dose.; summary of the method: as §2
# Rattus norvegicus [6] = assay: Compound was tested for the inhibition of rat reversed passive Arthus pleurisy after peroral administration of 100 mg/kg dose at 4.4*10e6 no of cells with 5.72*10e6 cells of control
# Summary of the method: (§4)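 Male Wistar rats (about 250 g) under ether received 0.2 mL rabbit anti-egg-albumin antiserum intrapleurally. Thirty min later they got 15 mg EA/100 g body weight in 0.1 mL saline iv. Compounds were given orally beforehand. Rats were killed 4.5 h after induction and the thoracic cavity rinsed with 5 mL saline. Exudate volume and infiltrated cell count were read as mean ± SE. % inhibition is versus control.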
# Rattus norvegicus [7] = assay: Compound was tested for the inhibition of rat reversed passive Arthus pleurisy after peroral administration of 100 mg/kg dose at 3.37*10e6 no of cells with 3.86*10e6 cells of control; summary of the method: as §4
# Rattus norvegicus [8] = assay: Antiinflammatory activity on Carrageenan rat's paw edema(CPE) after peroral administration of 100 mg/kg dose with control swelling of 90.0%
# Rattus norvegicus [9] = assay: Compound was tested for the inhibition of rat reversed passive Arthus pleurisy after peroral administration of 100 mg/kg dose at 0.73 mL of exudate volume with 0.86 mL of control (injected intrapleurally); summary of the method: as §3
# Rattus norvegicus [10] = assay: Antiinflammatory activity on Zymosan-induced rat's paw edema(ZPE) after peroral administration of 100 mg/kg dose with control swelling of 85.5%; summary of the method: as §1
# Rattus norvegicus [11] = assay: Compound was tested for the inhibition of rat reversed passive Arthus pleurisy after peroral administration of 10 mg/kg dose at 0.44 mL of exudate volume with 0.68 mL of control (injected intrapleurally); summary of the method: as §3
# Rattus norvegicus [12] = assay: Compound was tested for the inhibition of Carrageenan rat's paw edema(CPE) after peroral administration of 30 mg/kg dose
# Rattus norvegicus [13] = assay: Compound was tested for the inhibition of Zymosan-induced rat's paw edema(ZPE) after peroral administration of 30 mg/kg dose; summary of the method: as §1
# Rattus norvegicus [14] = assay: Compound was tested for the inhibition of rat reversed passive Arthus pleurisy after peroral administration of 30 mg/kg dose at 0.33 mL of exudate volume with 0.68 mL of control (injected intrapleurally); summary of the method: as §4
# Rattus norvegicus [15] = assay: Antiinflammatory activity on Carrageenan rat's paw edema(CPE) after peroral administration of 30 mg/kg dose
# Rattus norvegicus [16] = assay: Compound was tested for the inhibition of rat reversed passive Arthus pleurisy after peroral administration of 100 mg/kg dose at 0.12 mL of exudate volume with 0.68 mL of control (injected intrapleurally); summary of the method: as §3
# Rattus norvegicus [17] = assay: Compound was tested for the inhibition of arachidonic acid-induced rat's paw edema(APE) after peroral administration of 30 mg/kg dose
# Summary of the method: (§5)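 Test: arachidonic acid paw edema in male Wistar rats of about 150 g. Oral dosing in 5% arabic gum came 1 h before subplantar injection of 1% arachidonic acid sodium salt in 0.1 mL saline into the hind paw. Plethysmograph paw volume was read before dosing and 1 h post-irritant, and edema = volume difference. % inhibition was taken from mean swelling against controls.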
# Rattus norvegicus [18] = assay: Compound was tested for the inhibition of arachidonic acid-induced rat's paw edema(APE) after peroral administration of 30 mg/kg dose with control swelling of 33.8%; summary of the method: as §5
# Rattus norvegicus [19] = assay: Antiinflammatory activity on Zymosan-induced rat's paw edema(ZPE) after peroral administration of 100 mg/kg dose with control swelling of 66.9%; summary of the method: as §1
# Rattus norvegicus [20] = assay: Compound was tested for the inhibition of rat reversed passive Arthus pleurisy after peroral administration of 3 mg/kg dose at 3.17*10e6 no of cells with 3.24*10e6 cells of control; summary of the method: as §4
# Rattus norvegicus [21] = assay: Compound was tested for the inhibition of rat reversed passive Arthus pleurisy after peroral administration of 100 mg/kg dose at 1.52*10e6 no of cells with 3.24*10e6 cells of control; summary of the method: as §3
# Rattus norvegicus [22] = assay: Compound was tested for the inhibition of rat reversed passive Arthus pleurisy after peroral administration of 30 mg/kg dose at 2.79*10e6 no of cells with 3.24*10e6 cells of control; summary of the method: as §4
# Rattus norvegicus [23] = assay: Antiinflammatory activity on Carrageenan rat's paw edema(CPE) after peroral administration of 100 mg/kg dose with control swelling of 69.9%
# Rattus norvegicus [24] = assay: Compound was tested for the inhibition of rat reversed passive Arthus pleurisy after peroral administration of 10 mg/kg dose at 3.18*10e6 no of cells with 3.24*10e6 cells of control; summary of the method: as §3
# Rattus norvegicus [25] = assay: Compound was tested for the inhibition of arachidonic acid-induced rat's paw edema(APE) after peroral administration of 100 mg/kg dose with control swelling of 51.6%; summary of the method: as §5
# Rattus norvegicus [26] = assay: Antiinflammatory activity on Zymosan-induced rat's paw edema(ZPE) after peroral administration of 30 mg/kg dose with control swelling of 66.9%; summary of the method: as §1
# Rattus norvegicus [27] = assay: Compound was tested for the inhibition of rat reversed passive Arthus pleurisy after peroral administration of 3 mg/kg dose at 0.6 mL of exudate volume with 0.68 mL of control (injected intrapleurally); summary of the method: as §4
# Rattus norvegicus [28] = assay: Compound was tested for the inhibition of arachidonic acid-induced rat's paw edema(APE) after peroral administration of 100 mg/kg dose; summary of the method: as §5
compound,measurement,setting,value
COc1ccccc1NC(=O)c1c(O)c2cccnc2n(-c2ccccc2)c1=O,Swelling,Rattus norvegicus [1],65.9%
same,Swelling,Rattus norvegicus [2],70.7%
same,inhibition in vivo at 100 mg/kg,Rattus norvegicus [3],8.1%
same,inhibition in vivo at 100 mg/kg,Rattus norvegicus [4],16.7%
same,inhibition in vivo at 100 mg/kg,Rattus norvegicus [5],-10.1%
same,inhibition in vivo at 100 mg/kg,Rattus norvegicus [6],26.8%
Cc1ccccc1NC(=O)c1c(O)c2cccnc2n(-c2ccccc2)c1=O,inhibition in vivo at 100 mg/kg,Rattus norvegicus [7],16.6%
same,Swelling,Rattus norvegicus [8],81.2%
same,inhibition in vivo at 100 mg/kg,Rattus norvegicus [3],11.7%
same,inhibition in vivo at 100 mg/kg,Rattus norvegicus [5],9.8%
same,inhibition in vivo at 100 mg/kg,Rattus norvegicus [9],16.9%
same,Swelling,Rattus norvegicus [10],75.5%
O=C(Cn1c(=O)sc2ccc(Cl)cc21)N1CCN(CCO)CC1 [TIARAMIDE],inhibition in vivo at 10 mg/kg,Rattus norvegicus [11],40.7%
same,inhibition in vivo at 30 mg/kg,Rattus norvegicus [12],8.4%
same,inhibition in vivo at 30 mg/kg,Rattus norvegicus [13],15.1%
same,inhibition in vivo at 30 mg/kg,Rattus norvegicus [14],59.3%
same,Swelling,Rattus norvegicus [15],64%
same,inhibition in vivo at 100 mg/kg,Rattus norvegicus [16],94.9%
same,inhibition in vivo at 30 mg/kg,Rattus norvegicus [17],5%
same,Swelling,Rattus norvegicus [18],32.1%
same,inhibition in vivo at 100 mg/kg,Rattus norvegicus [3],23%
same,Swelling,Rattus norvegicus [19],51.5%
same,inhibition in vivo at 3 mg/kg,Rattus norvegicus [20],2.7%
same,inhibition in vivo at 100 mg/kg,Rattus norvegicus [21],67.2%
same,inhibition in vivo at 30 mg/kg,Rattus norvegicus [22],9.8%
same,Swelling,Rattus norvegicus [23],60.6%
same,inhibition in vivo at 10 mg/kg,Rattus norvegicus [24],2.3%
same,Swelling,Rattus norvegicus [25],26.7%
same,Swelling,Rattus norvegicus [26],56.8%
same,inhibition in vivo at 3 mg/kg,Rattus norvegicus [27],13.6%
same,inhibition in vivo at 100 mg/kg,Rattus norvegicus [5],13.3%
same,inhibition in vivo at 100 mg/kg,Rattus norvegicus [28],48.3%
